# Rows were chosen to be rich in hits. Some 2.9% of all compounds tested hit in one or more screens of this group.
# proKLK7 act: proKLK7 (human) activation, primary screen; P49862; activation, % at 7 µM; AID 652039; purified proKLK7, EDANS-DABCYL substrate fluorescence; 100% is mature enzyme control, 0% vehicle; 370,000 tested, 0.9% active;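 active = activation above the mean of all tested compounds plus 3 SD, computed per campaign excluding outliers beyond control limits, cut at about 13% in these data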
# Target sequence (P49862 whole entry, looked up): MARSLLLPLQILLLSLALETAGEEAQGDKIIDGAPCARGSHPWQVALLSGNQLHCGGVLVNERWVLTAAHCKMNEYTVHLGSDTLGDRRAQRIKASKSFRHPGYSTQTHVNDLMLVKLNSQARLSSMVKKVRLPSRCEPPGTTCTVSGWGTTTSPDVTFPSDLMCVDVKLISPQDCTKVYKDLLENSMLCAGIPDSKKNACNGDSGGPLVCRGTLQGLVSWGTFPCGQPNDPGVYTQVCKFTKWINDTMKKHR
# CRFBP-R2 block: antagonists of CRF-binding protein/CRF-R2 receptor complex | HEK293 CRF-R2/CRF-BP, CRF-induced calcium fluorescence | inhibition, % at 11.8 µM | 350,000 tested, 0.59% active;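 active = inhibition of the ligand-induced calcium signal above about 50% at the single tested concentration, limit read from the data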
# CendR NRP1 mod: modulators of CendR peptide binding to human neuropilin-1; FAM-RPARPAR peptide binding to NRP-1, fluorescence polarization; AID 602438; inhibition, % at 25 µM; O14786; 360,000 tested, 0.85% active;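 active = inhibition or corrected inhibition above about 18%, plus a signal ratio from 0.5 to 1.5, limit read from the data, passing the limit was not always enough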
# DDE Tn7 FP inh: inhibitors of Tn7 peptide binding to human fibrin DD(E); P02675; FP displacement of FITC-Tn7 peptide from fibrin DD(E); 0% = median of compound wells per plate; inhibition, % at 8.3 µM; 370,000 tested, 0.13% active; AID 720508;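 active = inhibition above the mean of compounds falling within the control limits plus 3 SD of them, cut at about 14% in these data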;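 note: 0% = plate median of compound wells and 100% = 10 µM Aha-Tn7 peptide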
#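 assay system = human clot-derived fibrin DD(E) complex | quantity = Fibrin-DD(E) at 2 µM final | timing = 10 min preincubation, 3 h with tracer, room temperature | signal = fluorescence polarization | measure = percent inhibition | benchmarks = high control wells with 10 µM unlabelled Aha-Tn7 peptide (full inhibition) | replicates = singlicate testing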
# Tn6 DDE FP: DD(E)-Tn6 binding inhibition, primary FP screen. inhibition, % at 8.3 µM. AID 720509. P02675. 370,000 tested, 0.21% active. Fibrin DD(E) TRITC-Tn6 fluorescence polarization displacement;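 active = inhibition above a per-campaign cutoff: mean of compounds within control limits plus 3 SD, cut at about 15% in these data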;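 note: 0% = median of all compound wells on the plate and 100% = blocking peptide control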
# CRFBP-R2 agonist: agonists of human CRF-binding protein/CRF-R2 receptor complex | 350,000 tested, 0.46% active | HEK293 CRF-R2/CRF-BP, calcium dye fluorescence (FLIPR); percent of saturating CRF peptide response | activation, % at 13.2 µM | AID 588473;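 active = activation of at least 50%, plus an integration ratio under a set limit after plate pattern correction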;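 note: plate controls were neutral control wells without compound for no effect and CRF at EC100 for full effect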
# * hit, by the source's call; / = not tested or not shown.
SMILES,proKLK7 act,CRFBP-R2 block,CendR NRP1 mod,DDE Tn7 FP inh,Tn6 DDE FP,CRFBP-R2 agonist
COc1cccc2cc(C(=O)NCC3CCCO3)c(=O)oc12 (stereo not drawn),-6,-3,10,-3,-7,-1
COc1cccc(NC(=O)CSc2nc(O)c(C)c(=O)n2-c2ccc(C)cc2)c1,0,5,24*,3,-5,0
O=C(NCCc1cn[nH]c1)C1CCC(=O)N(CCc2cccc(F)c2)C1 (stereo not drawn),0,104*,-2,-1,7,-1
O=c1oc(CCO)cc2ccccc12,0,7,7,-10,-5,1
COC1C(O)CCC2(CO2)C1C1(C)OC1CC=C(C)C (stereo not drawn),-1,/,/,7,5,/
Cc1c(C(=O)Nc2c(F)cccc2F)sc2ncn(CC(=O)N3CCCCC3)c(=O)c12,1,78*,-10,7,5,-1
COC(=O)c1cc(C(=O)OC)n(Cc2ccc(Br)cc2)n1,1,9,32*,4,13,-1
CC(C)C[C@@H](CNC(=O)OC(C)(C)C)NC(=O)c1nc[nH]c1C(=O)N[C@@H](CC(C)C)C(=O)CNC[C@H](CC(C)C)NC(=O)c1nc[nH]c1C(=O)N[C@@H](Cc1c[nH]c2ccccc12)C(=O)OC(C)(C)C,0,9,23*,-10,2,1
Cc1nn(Cc2ccccc2)c(Cl)c1C(=O)OCc1nnc(-c2ccccc2)o1,1,42,-8,3,1,-1
C[C@@H]1C(=O)N2N=Cc3cc4ccccc4cc3[C@H]2N2N=Cc3cc4ccccc4cc3[C@@H]12,-1,/,/,9,0,/
O=C(O)c1ccc(C2SCC(=O)N2Cc2ccccc2)cc1 (stereo not drawn),-1,-5,6,5,-1,1
CN(C)c1ccc(CC(=O)N2CCCC(c3cc(C(=O)Nc4ccccc4)no3)C2)cc1 (stereo not drawn),0,/,4,-3,6,/
Cc1nn(CCO)c(N)c1C1(O)C(=O)Nc2c(Cl)cc(Cl)cc21 (stereo not drawn),0,-1,24*,-5,0,2
O=C(O)c1cnc(-c2ccccc2)nc1Sc1ccc(Cl)cc1Cl,0,97*,-53,1,0,-3
Clc1ccccc1N1CCN(C2=Nc3ccccc3Sc3ccccc32)CC1,-1,/,/,6,5,/
COc1cc(NC(=O)c2ccccc2)c(C)cc1NC(=O)CSc1nnc(-c2ccccc2F)n1-c1ccc(C)cc1,0,/,/,-9,3,/
O=C1S/C(=C/c2ccc(N3CCOCC3)o2)C(=O)N1Cc1ccc(F)cc1,1,-132,99,-5,4,114*
Cc1ccc2c(c1)N(C(=O)CCC(=O)N1CCN(c3ccccn3)CC1)CCO2,0,-31,8,6,-2,55*
CCc1ccc(S(=O)(=O)NCC2(N3CCOCC3)CCCCC2)cc1,0,-22,0,10,2,54*
COC(=O)/C=C1\OC(C)c2ccccc21 (stereo not drawn),0,/,/,-5,10,/
CCCNCCC(c1ccco1)c1ccccc1OC (stereo not drawn),-1,56*,-3,5,4,0
CN(CCOC(=O)c1cccs1)C1CN(Cc2cn(Cc3ccccc3Cl)nn2)S(=O)(=O)C1 (stereo not drawn),0,/,/,3,-3,/
CC(C)CNC(=O)c1coc(=O)c(Br)c1,27*,-1,4,-2,-5,5
COc1ccc(NS(=O)(=O)c2cc([N+](=O)[O-])ccc2N/N=C/c2c(C)[nH]c3ccccc23)cc1,0,-42,-97,2,-10,51*
Cc1cc(C)n(CCC(=O)N=Nc2c(O)[nH]c3ccc(Br)cc23)n1,0,93*,5,-6,1,1
SMILES,proKLK7 act,CRFBP-R2 block,CendR NRP1 mod,DDE Tn7 FP inh,Tn6 DDE FP,CRFBP-R2 agonist
NC(=O)C[n+]1cccc2ccccc21,0,5,32*,9,-6,8
CCN(C(=O)CSc1cc(C)c2ccc(OC)cc2n1)C1CCS(=O)(=O)C1 (stereo not drawn),0,98*,13,-4,-6,0
CCOC(=O)C1CCN(C(=O)Nc2ccc3oc(C)nc3c2)CC1,0,12,-14,-4,9,-2
Cc1cccc(C(=O)Nc2nc3ncccn3c2-c2ccc(F)c(F)c2)c1,5,/,/,-3,1,/
COc1ccc(-c2nc(C(=O)O)cs2)cc1OC,1,-17,16,1,0,-3
Oc1ccc(C[C@H]2CN([C@@H](Cc3ccc(O)cc3)CN3CCC[C@@H]3CN3C(=S)NC[C@@H]3Cc3ccccc3)C(=S)N2CCc2ccccc2)cc1,0,/,5,6,10,/
COc1ccc(NC(=O)C(C)Sc2ccccc2)cc1 (stereo not drawn),0,4,42*,5,4,-1
Nc1c2c(nc3ccccc13)CCCC2,0,-5,5,-4,-4,2
CC(=O)N1CCN(Cc2cc(=O)oc3ccc4ccccc4c23)CC1,-1,/,3,-8,0,/
CN(C)CCN(C(=O)CN1C(=O)c2ccccc2C1=O)c1nc2cc3c(cc2s1)OCO3,0,-5,12,2,4,0
Cc1ccc(/C=N/NC(=O)c2c(-c3ccccc3)noc2C)o1,-1,5,-8,1,2,-1
CC(Oc1ccc(Cl)cc1Cl)C(=O)Nc1cccnc1 (stereo not drawn),0,1,26*,-2,0,-1
COc1ccc(-n2nc(C(=O)NCC(=O)NC3CCCCCC3)c3ccccc3c2=O)c(OC)c1,1,14,19*,-4,5,-2
Cc1ccc(N=C2NC(=O)/C(=C\c3ccsc3)S2)c(C)c1,1,-37,26*,5,-10,-1
CC(C)CN1C(=O)N2CCc3ccccc3C2CS1(=O)=O (stereo not drawn),0,/,/,-5,-3,/
CC(=O)Nc1ccc(SC[C@H](Cc2ccccc2)N2CC[C@@H](C(C)(C)C)CCC2=O)cc1,0,2,28*,-6,-2,-3
CCOc1cccc(C=NNC(=O)C(=O)Nc2cccc(C(F)(F)F)c2)c1O,0,/,/,-3,-7,/
CC(=O)Nc1ccc(Cl)c(C(N)=O)c1,0,-13,4,-7,3,0
CCOC(=O)[C@]12CCCC3=C1N(CCC3)C(=O)[C@@H](CC(=O)NCCC(C)C)C2,0,/,/,-2,0,/
COc1cc(/C=C2/SC(=O)N(Cc3ccccc3Cl)C2=O)ccc1OCc1ccncc1,1,-16,21*,5,7,-2
CN(/N=C/c1ccc(-c2ccc([N+](=O)[O-])cc2)o1)c1ccccc1,1,-93,-122,-7,-4,79*
